# Test system: Rattus norvegicus
# Test: Compound was evaluated in vivo for the effective dose that cause a 20% drop in MAP normotensive rat after oral administration
# Format: functional
row,SMILES,ED20
1,CCc1cc(C#N)ccc1Nc1c(N[C@H](C)C(C)(C)C)c(=O)c1=O,2.3 mg/kg
2,CCC(C)(C)Nc1c(NCc2c(C)cc(Cl)cc2Cl)c(=O)c1=O,100 mg/kg
3,CC1(C)Oc2ccc(OC(F)(F)F)cc2[C@@H](N2Cc3ccccc3C2=O)[C@@H]1O [CELIKALIM],0.2 mg/kg

# Species on record: Rattus norvegicus
# Test: In vitro inhibitory concentration that relaxed KCL induced contraction in rat detrusor strip by 50%
# Format: functional
row,SMILES,IC50
1,CCC(C)(C)/N=c1\c(O)c(O)\c1=N/Cc1ccc(SC)cc1,5600 nM
2,CC(C)(C)/N=c1\c(O)c(O)\c1=N/Cc1cc(F)ccc1F,3900 nM
3,N#Cc1ccc(CNc2c(NCc3ccc(C#N)cc3)c(=O)c2=O)cc1,> 30000 nM
4,CCc1cc(C/N=c2\c(O)c(O)\c2=N/C(C)(C)C)ccc1C#N,6100 nM
5,CC(C)(C)/N=c1\c(O)c(O)\c1=N/Cc1ccccc1,3400 nM
6,CCCC/N=c1\c(O)c(O)\c1=N/Cc1ccc(C#N)cc1,> 30000 nM
7,CC(/N=c1\c(O)c(O)\c1=N/CCc1ccc(C#N)cc1)C(C)(C)C (stereo not drawn),> 30000 nM
8,CCC/N=c1\c(O)c(O)\c1=N/Cc1ccc(C#N)cc1,21900 nM
9,CCC(C)(C)/N=c1\c(O)c(O)\c1=N/Cc1c(C)cccc1Cl,4400 nM
10,CC(C)(C)/N=c1\c(O)c(O)\c1=N/CCc1ccc(C#N)cc1,> 30000 nM
11,CC(C)C/N=c1\c(O)c(O)\c1=N/Cc1ccc(C#N)cc1,10200 nM
12,CCCC(=O)N(Cc1ccc(C#N)cc1)c1c(NC(C)C(C)(C)C)c(=O)c1=O (stereo not drawn),12200 nM
13,CCC(C)(C)/N=c1\c(O)c(O)\c1=N/Cc1cc(C)cc(C)c1,> 30000 nM
14,CC(C)(C)/N=c1\c(O)c(O)\c1=N/Cc1c(F)cccc1F,7500 nM
15,N#Cc1ccc(CNc2c(NC3CCCC3)c(=O)c2=O)cc1,9400 nM
16,CC(C)(C)/N=c1\c(O)c(O)\c1=N/Cc1ccncc1,3000 nM
17,CC(C)(C)/N=c1\c(O)c(O)\c1=N/Cc1cccnc1,2600 nM

row,SMILES,IC50
1,CC(C)(C)/N=c1\c(O)c(O)\c1=N/Cc1ccccn1,11500 nM
2,CC[C@@H](C)/N=c1\c(O)c(O)\c1=N/Cc1ccc(C#N)cc1,4000 nM
3,Cc1cc(Cl)cc(Cl)c1C/N=c1\c(O)c(O)\c1=N/C(C)C(C)(C)C (stereo not drawn),9800 nM
4,N#Cc1ccc(CNc2c(N)c(=O)c2=O)cc1,> 30000 nM
5,CC(C)(CO)/N=c1\c(O)c(O)\c1=N/Cc1ccc(C#N)cc1,21300 nM
6,CCC(C)(C)/N=c1\c(O)c(O)\c1=N/Cc1ccc(C)c(C)c1,> 30000 nM
7,CC(/N=c1\c(O)c(O)\c1=N/[C@H](C)C(C)(C)C)c1ccc(C#N)cc1 (stereo partly drawn),6500 nM
8,CC(/N=c1/c(NC(=O)c2ccc(C#N)cc2)c(O)c1=O)C(C)(C)C (stereo not drawn),11500 nM
9,CN(C)c1c(NCc2ccc(C#N)cc2)c(=O)c1=O,> 30000 nM
10,CC(C)(C)/N=c1\c(O)c(O)\c1=N/Cc1ccc(C#N)c(Cl)c1,1100 nM
11,N#Cc1ccc(CNc2c(NCC(F)(F)C(F)(F)F)c(=O)c2=O)cc1,14400 nM
12,CN(c1c(NCc2ccc(C#N)cc2)c(=O)c1=O)C(C)(C)C,18300 nM
13,COc1ccc(C/N=c2\c(O)c(O)\c2=N/C(C)(C)C)cc1,4800 nM
14,CC(C)/N=c1\c(O)c(O)\c1=N/Cc1ccc(C#N)cc1,14000 nM
15,CCC(C)(C)/N=c1\c(O)c(O)\c1=N/Cc1ccc(C#N)c(Cl)c1,260 nM
16,C/N=c1\c(O)c(O)\c1=N/Cc1ccc(C#N)cc1,> 30000 nM
17,CC(C)(C)/N=c1\c(O)c(O)\c1=N/Cc1cccc(F)c1,2400 nM

# Second part, the compound after the results:
row,IC50,SMILES
1,130 nM,CCC(C)(C)/N=c1\c(O)c(O)\c1=N/Cc1ccc(C#N)cc1Cl
2,290 nM,Cc1cc(Br)cc(C)c1C/N=c1\c(O)c(O)\c1=N/C(C)(C)C
3,220 nM,Cc1cc(Cl)cc(Cl)c1C/N=c1\c(O)c(O)\c1=N/C(C)(C)C
4,1100 nM,CC(C)(C)/N=c1\c(O)c(O)\c1=N/Cc1c(Cl)cccc1Cl
5,2000 nM,CCc1cc(C#N)ccc1C/N=c1\c(O)c(O)\c1=N/[C@H](C)C(C)(C)C
6,340 nM,CC(/N=c1\c(O)c(O)\c1=N/Cc1ccc(Cl)cc1Cl)C(C)(C)C (stereo not drawn)
7,140 nM,CC(C)(C)/N=c1\c(O)c(O)\c1=N/Cc1ccc(C#N)cc1Cl
8,240 nM,CCc1cc(C#N)ccc1C/N=c1\c(O)c(O)\c1=N/C(C)(C)C
9,1200 nM,CCC(C)(C)/N=c1\c(O)c(O)\c1=N/Cc1c(C)cc(Br)cc1C
10,1600 nM,CCC(C)(C)/N=c1\c(O)c(O)\c1=N/Cc1ccc(F)c(F)c1
11,200 nM,CCC(C)(C)/N=c1\c(O)c(O)\c1=N/Cc1c(C)cc(C)cc1Cl
12,220 nM,CCC(C)(C)/N=c1\c(O)c(O)\c1=N/Cc1ccc(F)cc1F
13,1500 nM,CCC(C)(C)/N=c1\c(O)c(O)\c1=N/Cc1ccc(F)cc1Cl
14,1900 nM,Cc1cc(C#N)cc(Cl)c1C/N=c1\c(O)c(O)\c1=N/C(C)C(C)(C)C (stereo not drawn)
15,750 nM,CCC(C)(C)/N=c1\c(O)c(O)\c1=N/Cc1cc(F)cc(F)c1
16,110 nM,CCc1cc(C#N)ccc1C/N=c1\c(O)c(O)\c1=N/C(C)(C)CC
17,2100 nM,CC(C)(C)/N=c1\c(O)c(O)\c1=N/Cc1ccccc1F
18,1700 nM,CC(C)(C)/N=c1\c(O)c(O)\c1=N/Cc1ccc(Cl)cc1
19,280 nM,CCC(C)(C)/N=c1\c(O)c(O)\c1=N/Cc1c(Cl)cccc1Cl
20,530 nM,CCC(C)(C)/N=c1\c(O)c(O)\c1=N/Cc1ccc(C)cc1C

row,IC50,SMILES
1,830 nM,CCC(C)(C)/N=c1\c(O)c(O)\c1=N/Cc1c(C)cccc1C
2,1400 nM,CC(C)(C)/N=c1\c(O)c(O)\c1=N/Cc1ccc(F)cc1Cl
3,1500 nM,CC(C)(C)/N=c1\c(O)c(O)\c1=N/Cc1ccc(F)cc1
4,210 nM,CCC(C)(C)/N=c1\c(O)c(O)\c1=N/Cc1ccc(Cl)cc1Cl
5,270 nM,C[C@@H](/N=c1\c(O)c(O)\c1=N/Cc1ccc(C#N)cc1)C(C)(C)C
6,100 nM,CCC(C)(C)Nc1c(NCc2c(C)cc(Cl)cc2Cl)c(=O)c1=O
7,2200 nM,CC[C@H](C)/N=c1\c(O)c(O)\c1=N/Cc1ccc(C#N)cc1
8,180 nM,CC(/N=c1\c(O)c(O)\c1=N/Cc1ccc(C#N)cc1Cl)C(C)(C)C (stereo not drawn)
9,1100 nM,CCC(C)(C)/N=c1\c(O)c(O)\c1=N/Cc1ccc(C#N)cc1
10,1300 nM,CC(C)(C)/N=c1\c(O)c(O)\c1=N/Cc1ccc(Cl)cc1Cl
11,160 nM,CCC(C)(C)/N=c1\c(O)c(O)\c1=N/Cc1c(C)cc(C#N)cc1Cl
12,270 nM,CC(C)(C)/N=c1\c(O)c(O)\c1=N/Cc1ccc(C#N)cc1
13,1300 nM,CCC(CC)/N=c1\c(O)c(O)\c1=N/Cc1ccc(C#N)cc1
14,360 nM,CCC(C)(C)/N=c1\c(O)c(O)\c1=N/Cc1ccc(F)cc1
15,870 nM,CCC(C)(C)/N=c1\c(O)c(O)\c1=N/Cc1ccc(F)c(Cl)c1
16,2100 nM,CC(C)(C)/N=c1\c(O)c(O)\c1=N/Cc1ccc(F)cc1F
17,270 nM,CCc1cc(Br)ccc1C/N=c1\c(O)c(O)\c1=N/C(C)(C)C
18,310 nM,CCC(C)(C)/N=c1\c(O)c(O)\c1=N/Cc1c(C)cc(C)cc1C
19,630 nM,Cc1ccc(C/N=c2\c(O)c(O)\c2=N/C(C)(C)C)c(C)c1

# Test system: Rattus norvegicus
# Test: Compound was evaluated in vivo for the effective dose that cause a 50% reduction in frequency of spontaneous bladder contraction in the rat hypertrophied model after oral administration
# Format: functional
# How it was run: (§1)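 Female Sprague-Dawley rats (190-210 g) given partial proximal urethral ligation (4-0 silk over 1 mm rod) under isoflurane; bladder catheter, cystometry in metabolic cages after overnight saline perfusion (2 mL/h), saline infusion 20 mL/h. Oral dosing in PEG-200 2 h after first cystometry, repeat ~1 h post-dose; % change in contraction frequency from pre-drug; ED50 from dose-response.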
row,SMILES,ED50
1,CC(C)(C)/N=c1\c(O)c(O)\c1=N/Cc1ccc(C#N)cc1Cl,3 mg/kg
2,CCCC(=O)N(Cc1ccc(C#N)cc1)c1c(NC(C)C(C)(C)C)c(=O)c1=O (stereo not drawn),8 mg/kg
3,CCc1cc(C#N)ccc1Nc1c(N[C@H](C)C(C)(C)C)c(=O)c1=O,0.13 mg/kg
4,CCC(C)(C)Nc1c(NCc2c(C)cc(Cl)cc2Cl)c(=O)c1=O,0.6 mg/kg
5,CC(C)(C)/N=c1\c(O)c(O)\c1=N/Cc1ccc(C#N)cc1,3 mg/kg
6,CCCC(=O)N(Cc1c(C)cc(Cl)cc1Cl)c1c(NC(C)(C)CC)c(=O)c1=O,3.9 mg/kg
7,CC1(C)Oc2ccc(OC(F)(F)F)cc2[C@@H](N2Cc3ccccc3C2=O)[C@@H]1O [CELIKALIM],0.3 mg/kg
8,C[C@](O)(C(=O)Nc1ccc(C(=O)c2ccccc2)cc1)C(F)(F)F [ZD-6169],2.4 mg/kg

# Test system: Rattus norvegicus
# Test: The percent change in the frequency of spontaneous bladder contractions after oral administration of a dose of 3 mg/kg in rat hypertrophic bladder model
# Format: functional
# How it was run: as §1
row,SMILES,Change
1,C[C@@H](/N=c1\c(O)c(O)\c1=N/Cc1ccc(C#N)cc1)C(C)(C)C,-69%
2,CCC(C)(C)Nc1c(NCc2c(C)cc(Cl)cc2Cl)c(=O)c1=O,-82%
3,CC(C)(C)/N=c1\c(O)c(O)\c1=N/Cc1ccc(C#N)cc1,-52%

# Test system: not listed separately
# Test: Selectivity ratio of MAP ED20/bladder ED50
# Format: functional
# How it was run: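 Ratio of oral MAP ED20 in normotensive rats to oral ED50 for 50% fall in spontaneous bladder contraction frequency in rat hypertrophied unstable-bladder model.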
row,SMILES,Ratio
1,CCc1cc(C#N)ccc1Nc1c(N[C@H](C)C(C)(C)C)c(=O)c1=O,17.7
2,CCC(C)(C)Nc1c(NCc2c(C)cc(Cl)cc2Cl)c(=O)c1=O,166
3,CC1(C)Oc2ccc(OC(F)(F)F)cc2[C@@H](N2Cc3ccccc3C2=O)[C@@H]1O [CELIKALIM],0.7
4,C[C@](O)(C(=O)Nc1ccc(C(=O)c2ccccc2)cc1)C(F)(F)F [ZD-6169],2.9

# Test system: Rattus norvegicus
# Test: The percent change in BP was determined after oral administration of a dose of 10 mg/kg in rat hypertrophied model
# Format: functional
row,SMILES,Change
1,C[C@@H](/N=c1\c(O)c(O)\c1=N/Cc1ccc(C#N)cc1)C(C)(C)C,7%
2,CCC(C)(C)Nc1c(NCc2c(C)cc(Cl)cc2Cl)c(=O)c1=O,-7%

# Source: ChEMBL document CHEMBL1132985, “Design and SAR of novel potassium channel openers targeted for urge urinary incontinence. 2. Selective and potent benzylamino cyclobutenediones” (J Med Chem, 2000)
